Assay results published in ChEMBL document CHEMBL1141864, “Structure-activity relationships in 1,4-benzodioxan-related compounds. 8.(1) {2-[2-(4-chlorobenzyloxy)phenoxy]ethyl}-[2-(2,6-dimethoxyphenoxy)ethyl]amine (clopenphendioxan) as a tool to highlight the involvement of alpha1D- and alpha1B-adrenoreceptor subtypes in the regulation of human PC-3 …” (J Med Chem, 2005).
Active and inactive are the calls of the source. The calls are words filed in the database; no cut-off is given here.

What was measured:
[1] = target: T1, Alpha-1D adrenergic receptor (Rattus norvegicus) (UniProt P23944); assay: ADRA1D blocking activity assessed by antagonism of (-)-NE induced contractions on isolated rat thoracic aorta; format: functional, tissue-based
T1 sequence (whole entry): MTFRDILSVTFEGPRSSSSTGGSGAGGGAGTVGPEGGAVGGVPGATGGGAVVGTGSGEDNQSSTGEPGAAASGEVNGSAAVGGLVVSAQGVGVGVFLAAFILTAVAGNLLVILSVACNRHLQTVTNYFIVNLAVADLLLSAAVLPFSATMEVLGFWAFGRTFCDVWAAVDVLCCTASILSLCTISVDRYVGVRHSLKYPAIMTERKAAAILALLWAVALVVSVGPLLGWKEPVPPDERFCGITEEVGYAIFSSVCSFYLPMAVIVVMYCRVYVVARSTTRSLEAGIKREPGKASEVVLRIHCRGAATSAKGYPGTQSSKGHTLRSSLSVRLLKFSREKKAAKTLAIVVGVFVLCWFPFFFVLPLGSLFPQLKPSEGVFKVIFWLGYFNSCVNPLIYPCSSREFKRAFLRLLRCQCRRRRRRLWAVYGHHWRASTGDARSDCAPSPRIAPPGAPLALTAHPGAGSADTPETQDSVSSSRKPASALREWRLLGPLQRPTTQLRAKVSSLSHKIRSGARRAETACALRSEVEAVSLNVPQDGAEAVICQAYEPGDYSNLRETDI
How it was run: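 Isolated rat tissue: each antagonist concentration tested four times over 0.01–1 μM; pK_B calculated by van Rossum method from shifts of (-)-noradrenaline contraction curves (vas deferens, α1A; thoracic aorta, α1D) or (-)-phenylephrine contraction curves (spleen, α1B).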

[2] = target: T2, Alpha-1D adrenergic receptor (Homo sapiens, UniProt P25100); assay: Displacement of [3H]prazosin from cloned human ADRA1D expressed in CHO cells; format: cell-based
T2 sequence (P25100 whole entry): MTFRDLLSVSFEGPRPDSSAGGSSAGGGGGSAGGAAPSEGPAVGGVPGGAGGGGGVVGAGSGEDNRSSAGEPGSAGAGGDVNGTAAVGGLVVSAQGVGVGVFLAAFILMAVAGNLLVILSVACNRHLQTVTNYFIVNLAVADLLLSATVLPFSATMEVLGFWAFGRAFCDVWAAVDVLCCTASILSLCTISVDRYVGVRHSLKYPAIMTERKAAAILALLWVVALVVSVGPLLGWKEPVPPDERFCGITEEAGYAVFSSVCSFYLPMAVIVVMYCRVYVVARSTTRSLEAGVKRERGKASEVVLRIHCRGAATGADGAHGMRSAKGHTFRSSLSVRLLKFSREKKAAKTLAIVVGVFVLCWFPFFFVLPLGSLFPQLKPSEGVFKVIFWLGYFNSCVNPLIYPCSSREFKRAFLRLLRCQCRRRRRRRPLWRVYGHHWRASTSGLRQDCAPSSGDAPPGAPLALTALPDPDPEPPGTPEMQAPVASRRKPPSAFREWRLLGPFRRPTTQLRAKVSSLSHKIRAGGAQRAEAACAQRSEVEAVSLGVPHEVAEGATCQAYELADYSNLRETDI

PC-3 = assay: Inhibition of NE-induced increase of PC3 cell proliferation using ELISA BrdU; format: functional, cell-based; conditions: Homo sapiens
How it was run: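 PC-3 cells (7×10^4/well) plated 24 h, then given noradrenaline (0–50 μM) alone or with antagonist (1 μM, or 0.5 μM for one compound) for 16 h. BrdU added for the last 4 h and read by colorimetric ELISA as % growth; mean ± SD of three experiments.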

[3] = target: T3, 5-hydroxytryptamine receptor 1A (Homo sapiens) (UniProt P08908); assay: Maximum response towards cloned human 5HT1A receptor
T3 sequence (whole entry): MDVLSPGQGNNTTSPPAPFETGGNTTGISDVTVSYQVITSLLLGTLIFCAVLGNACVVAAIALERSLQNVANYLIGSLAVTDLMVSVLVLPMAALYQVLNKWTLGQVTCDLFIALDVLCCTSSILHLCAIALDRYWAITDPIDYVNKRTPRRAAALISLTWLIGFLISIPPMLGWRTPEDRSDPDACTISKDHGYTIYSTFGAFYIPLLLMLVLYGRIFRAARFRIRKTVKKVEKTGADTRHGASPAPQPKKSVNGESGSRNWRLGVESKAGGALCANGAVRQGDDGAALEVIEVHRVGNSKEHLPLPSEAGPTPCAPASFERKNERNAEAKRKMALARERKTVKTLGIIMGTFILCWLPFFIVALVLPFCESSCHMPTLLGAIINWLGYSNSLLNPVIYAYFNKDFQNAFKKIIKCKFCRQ

[4] = target: T3, 5-hydroxytryptamine receptor 1A (Homo sapiens); assay: Agonist efficacy towards cloned human 5HT1A receptor by [35SGTP]gammaS binding in HeLa cells; format: cell-based

SMILES	pKb [1]	Ki [2] [pM]	Activity (PC-3)	%max [3] [%]	pD2 [4]
COc1cccc(OC)c1OCCNCCOc1ccccc1OCc1ccc(C)cc1	9.12	63.1	–	–	–
COc1cccc(OC)c1OCCNCCOc1ccccc1OCc1ccc(Cl)cc1 [CLOPENPHENDIOXAN]	9.11	31.6	Active	60	6.98
COc1ccc(COc2ccccc2OCCNCCOc2c(OC)cccc2OC)cc1	9.21	100	–	21.6	7.92
COc1cccc(OC)c1OCCNCCOc1ccccc1OCc1cccc([N+](=O)[O-])c1	9.28	63.1	–	44.4	7.16
COc1cccc(COc2ccccc2OCCNCCOc2c(OC)cccc2OC)c1	9.12	316	–	–	–
COc1cccc(OC)c1OCCNCCOc1ccccc1OCc1ccccc1	9.37	67.6	Active	45.7	7.11
COc1cccc(OC)c1OCCNCCOc1ccccc1OCc1ccccc1C	8.64	126	–	75.6	6.96
COc1ccccc1COc1ccccc1OCCNCCOc1c(OC)cccc1OC	8.86	2000	–	–	–
COc1cccc(OC)c1OCCNCCOc1ccccc1OCc1ccccc1Cl	8.59	251	–	74.4	7.31
COc1cccc(OC)c1OCCNCCOc1ccccc1OCc1cccc(C)c1	8.85	200	–	–	–
COc1cccc(OC)c1OCCNCCOc1ccccc1OCc1ccc([N+](=O)[O-])cc1	9.41	50.1	–	79.1	6.15
COc1cccc(OC)c1OCCNCCOc1ccccc1OCc1ccccc1[N+](=O)[O-]	8.95	912	–	–	–
COc1cccc(OC)c1OCCNCCOc1ccccc1OCc1cccc(Cl)c1	8.72	50.1	–	67.1	7.15
